# Compound activity as filed in PubChem.
# Shown are actives, neighbours in structure and some others; about 1.7% of the full set was active somewhere.
# Myeloid diff 2: induction of myeloid progenitor differentiation, primary screen, cell-based, flow cytometry, MLPCN library | ER-HoxA9 myeloid progenitors, lysozyme-GFP differentiation | AID 624256, 2012 | calls only at 10 µM | 360,000 tested, 1% active;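 active = normalized GFP-positive differentiation at or above the plate's own cutoff, the solvent-only control mean plus 3 SD; inconclusive = no clear call, values can overlap the other calls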;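 note: cells exposed to compound for four days before flow analysis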
# T cell HTS: modulators of CD8 T cell-vesicle binding, primary screen, mouse 2C CD8+ T cells, flow cytometry; 2C CD8+ T cell-vesicle binding; active compounds read low; response (vesicle binding), % at 7 µM; 330,000 tested, 0.068% active;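 active = response, share of CD8 T cells binding vesicles, and their 90th percentile fluorescence all below set limits, cut at about 80% in these data, passing the limit was not always enough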;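 note: values below 100% mean blocked vesicle binding to the CD8+ T cells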
#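 Assay system: 2C TCR transgenic mouse naive CD8+ T cells, MACS-purified | Read-out: CD8+ gate FL2 mean fluorescence as % of same-row positive control | Signal: High-throughput flow cytometry with anti-B7-1 and anti-CD8 staining | Timing: Binding step 1.5 h, 37 °C, antibody labelling 20 min, ice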
# Pemphigus Ab inh: inhibitors of pemphigus antibody binding to DSG3, primary screen, biochemical, bead-based, flow cytometry, scFv-GFP; Desmoglein-3 (Homo sapiens), P32926; binding (percent of control), % at 10 µM; 310,000 tested, 0.48% active; DSG3-coupled beads, scFv-anti-DSG3-GFP binding; active compounds read low;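 active = binding more than 3 SD below its plate's average and above zero; inconclusive = below that plate limit but binding exactly zero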;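 note: hits lower antibody fragment binding to DSG3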
# Vif imaging: HIV Vif self-association inhibitors, primary screen, imaging, HEK293T, single point. HEK293T cells, Vif self-association by quenched fluorescence, 24 h. inhibition, % at 7.49 µM. 340,000 tested, 0.35% active. AID 602346, 2012; in the data active = inhibition above about 50%, passing the limit was not always enough; inconclusive = no clear call, values can overlap the other calls; inactive = below about 31%
# Myeloid diff CP1: inducers of myeloid progenitor differentiation, confirmation, cell-based, GFP/Mac1 flow cytometry, cherry pick 01; shares compounds with Myeloid diff 2; AID 651706, 2012; ER-HoxA9 myeloid progenitors, GFP/Mac1 double-positive flow; 2,300 tested, 2% active; calls only;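 active = share of green or green-and-red cells above 9 and 9% in run 1 or 4 and 3% in run 2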
# GFP autofluor: flagged as fluorescent in myeloid differentiation counter-screen; shares compounds with Myeloid diff 2; ER-HoxA9 myeloid progenitors, no estrogen, GFP autofluorescence flow cytometry; vehicle wells 0%, positive control 100%; fluorescence response, % (no concentration beside the values); 2,300 tested, 7.4% active; AID 651707;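 active = over 5% cells positive for green fluorescent reporter, or over 2% positive for both it and APC stain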
# A number is an active result; 0 = inactive; ? = inconclusive; - = no result given; + = active, no number.
SMILES,Myeloid diff 2,T cell HTS,Pemphigus Ab inh,Vif imaging,Myeloid diff CP1,GFP autofluor
Cn1cc(C[C@H](NC(=O)OC(C)(C)C)C(=O)N[C@@H](CO)Cc2ccccc2)c2ccccc21,0,0,0,0,-,-
CC(=O)Nc1cc(-c2ccc(F)cc2)cn2c(-c3ccc(F)c(Cl)c3)cnc12,0,-,-,0,-,-
COc1ccc(N2CCN(C(=O)c3cccc(NS(=O)(=O)c4cccc(F)c4)c3)CC2)cc1,0,-,0,0,-,-
CNC(=O)c1cn2c3c(ccc(Cl)c3c1=O)OC(C)C2 (configuration not stated),0,-,0,0,-,-
CCN1C(=O)[C@H]2[C@H]3CN=C(SCC4CC4)N3[C@@](Cc3ccccc3)(C(=O)OC)[C@H]2C1=O,0,-,0,0,0,0
CCCNC(=O)C12CCC(C)(C(=O)O1)C2(C)C (configuration not stated),0,0,0,0,-,-
CCCCNC(=O)c1onc(CSc2ccc(F)cc2)c1C(=O)O,+,0,0,0,0,0
COC(=O)Nc1nc(C)c(C(=O)c2ccccc2)s1,0,0,0,0,-,-
C[C@@H]1CNC(=O)c2c(C(=O)N[C@@H](Cc3c[nH]c4ccccc34)C(=O)OC(C)(C)C)ncn21,0,-,0,0,-,-
CC1=C(C(=O)N2CCCCCC2)CC(CC(=O)NCc2ccco2)C(=O)N1Cc1ccccc1 (configuration not stated),0,-,-,-,-,-
COc1ccc(NC(=O)N2CCCC2C(=O)NCCc2ccccc2)cc1 (configuration not stated),0,0,0,0,0,0
CN(CC(=O)NCc1ccc(F)cc1)Cc1ccc(Br)cc1,0,0,0,0,-,-
COc1cc(CSc2nnnn2-c2ccc(C)cc2)cc(OC)c1OC,0,0,0,0,0,0
Cc1ccc2nc(/C(C#N)=C\c3ccc(N4CCOCC4)o3)[nH]c2c1,+,0,0,0,0,29
CC1CC(C)CN(CCCNC(=O)CCC(=O)N2CCOc3ccccc32)C1 (configuration not stated),0,0,0,0,0,0
CC(C)(C)OC(=O)C[C@@H]1C/C=C\C[C@H](CC(=O)N[C@H](CO)Cc2ccccc2)C(=O)N[C@@H](Cc2ccccc2)COC1=O,0,0,0,0,0,0
O=C(CN1C(=O)c2ccccc2S1(=O)=O)NC1CC2CCC1C2 (configuration not stated),0,0,0,0,-,-
COc1ccccc1NC(=O)CSc1nnnn1-c1ccc2c(c1)OCO2,0,0,0,0,0,0
CCc1nc2c(OCc3ccc(C#N)cc3)cccn2c1N(C)C(=O)C(C)C,0,-,-,-,-,-
CC(N)C(=O)NC(C(=O)NC(C)C(=O)Nc1cccc2ccccc12)C(C)C (configuration not stated),0,-,-,-,-,-
COc1ccc(N2CCN(C(=O)c3ccc(NS(=O)(=O)c4cccc(F)c4)cc3)CC2)cc1,0,0,0,?,0,0
O=[N+]([O-])c1ccc(-c2nc(Cl)c3c(n2)CCCC3)o1,-,-,0,0,-,-
CCC(c1nnc(SCC(=O)NC23CC4CC(CC(C4)C2)C3)o1)N(C)C (configuration not stated),+,0,0,0,0,0
O=C(Nc1cccc(C(=O)N2CCCCC2)c1)C1CCCC1,0,-,0,-,-,-
CC(O)(c1cccc(F)c1)c1nc(-c2cnc3ccccc3c2)cs1 (configuration not stated),0,-,-,0,-,-
SMILES,Myeloid diff 2,T cell HTS,Pemphigus Ab inh,Vif imaging,Myeloid diff CP1,GFP autofluor
CSc1nc(N)c2c(C)c(C)sc2n1,0,0,0,0,0,0
O=C(N/N=C/CCc1ccccc1)c1ccc(CN2c3cccc4cccc(c34)S2(=O)=O)cc1,0,0,0,0,0,0
Cc1cccc(CNc2ncnc3ccc(-c4cccnc4)cc23)c1,+,0,0,0,0,0
Cc1cccc(C)c1NC(=O)Cn1nnc(-c2ccc(CN3CCC(C)CC3)cc2)n1,0,0,0,0,-,-
O=c1oc2ccccc2nc1/C=C(\O)c1ccccc1,0,0,0,0,-,-
CN(C)S(=O)(=O)c1cccc(C(=O)NC2CCCc3ccccc32)c1 (configuration not stated),0,0,0,0,-,-
